bIAP inh = intestinal alkaline phosphatase (bovine) inhibition; purified bovine IAP, CDP-star luminescence, 30 min; inhibition, % at 20 µM; 190,000 tested, under 10 active; AID 1019;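 active means over 50% inhibition of intestinal alkaline phosphatase at 20 µM in the single-dose screen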
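Assay system: bovine IAP enzyme; medium: DEA buffer 100 mM, pH 9.8, with MgCl2 1.0 mM, ZnCl2 0.02 mM; doses: 20 µM single dose; incubation: enzyme reaction for 30 min at room temperature; detection: CDP-star luminescence signal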
hIAP activ = human IAP activation. P09923. purified human IAP, CDP-Star luminescence, 30 min; stronger effect = higher value; 1 = vehicle-only enzyme, 0 = enzyme-free background. activation factor at 10 µM. 330,000 tested, 0.16% active;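 active means activation factor of the enzyme at least 2-fold when tested at 20 µM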
Target sequence (P09923 whole entry, looked up): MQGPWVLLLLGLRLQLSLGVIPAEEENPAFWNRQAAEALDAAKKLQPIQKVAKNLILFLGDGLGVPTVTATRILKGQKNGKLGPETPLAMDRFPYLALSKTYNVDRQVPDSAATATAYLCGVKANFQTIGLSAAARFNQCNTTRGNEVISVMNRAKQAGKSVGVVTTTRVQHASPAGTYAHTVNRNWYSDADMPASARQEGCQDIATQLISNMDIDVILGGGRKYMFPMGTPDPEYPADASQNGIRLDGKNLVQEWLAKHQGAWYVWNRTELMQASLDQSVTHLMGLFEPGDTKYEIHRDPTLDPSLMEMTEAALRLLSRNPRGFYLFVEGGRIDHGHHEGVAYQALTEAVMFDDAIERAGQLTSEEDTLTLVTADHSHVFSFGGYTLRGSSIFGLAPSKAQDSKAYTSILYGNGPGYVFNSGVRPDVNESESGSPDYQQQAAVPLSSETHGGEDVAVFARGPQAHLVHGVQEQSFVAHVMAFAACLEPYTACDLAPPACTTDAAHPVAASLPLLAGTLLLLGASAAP
bIAP act = increases bovine intestinal alkaline phosphatase activity; purified bovine IAP, CDP-star luminescence, 30 min; stronger effect = higher value; fold of DMSO-control signal, blank-subtracted; activation factor at 20 µM; 200,000 tested, 0.17% active;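 active means activation factor of 2 or more at 20 µM, a signal rise over negative controls twice the positive control's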
mIAP act = increases mouse intestinal alkaline phosphatase activity; muIAP, CDP-Star luminescence, 30 min; stronger effect = higher value; 1 = vehicle-only enzyme signal, 0 = enzyme-free wells; activation factor at 10 µM; 330,000 tested, 0.24% active; AID 2805;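 active means activation factor of at least 2 at 20 µM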
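also added = chemiluminescent substrate CDP-Star | test system = mouse IAP enzyme | signal = chemiluminescence readout | compound = DMSO-dissolved test compounds | incubation = 30 min at room temperature | benchmarks = DMSO wells, no-enzyme wells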
mIAP inh = blocks mouse intestinal alkaline phosphatase; purified mouse IAP, CDP-Star luminescence, 30 min; inhibition, % at 10 µM; 330,000 tested, 0.2% active; AID 2806;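 active means inhibition of at least 40% at 10 µM in the primary screen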
hIAP block = blocks human intestinal alkaline phosphatase | P09923 | purified IAP, CDP-Star luminescence, 30 min | AID 2544 | 330,000 tested, 0.12% active | inhibition, % at 10 µM;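 active means inhibition reaching a set limit with compound at 10 µM in the primary screen, cut at about 35% in these data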
mIAP inh confirm = mouse IAP inhibition confirmation; shares compounds with mIAP inh; purified mouse IAP, CDP-Star luminescence, 30 min; inhibition, % at 10 µM; 11,000 tested, 4.7% active; AID 434971;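 active means inhibition of at least 40% at 10 µM in either of the two replicates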
Numbers stand for hits; . = inactive; / = no result shown. Sampled rows, rich in hits. Any-hit rate of the full collection: about 0.72%.

SMILES | bIAP inh | hIAP activ | bIAP act | mIAP act | mIAP inh | hIAP block | mIAP inh confirm
COc1cc(/C=C/[N+](=O)[O-])ccc1OC(=O)c1cc2ccccc2oc1=O | / | . | / | . | 58.4 | . | 48.9
CC(c1ccccc1)N1CCn2c(nc3cc(NC(=O)c4cccs4)ccc32)C1 (centres undefined) | . | . | . | . | . | . | /
Cc1cccc(NC(=O)NCCCCc2ccccc2)c1 | / | . | / | 2.3 | . | . | .
N#CC1=C2SCN(c3ccc(F)cc3)CN2C(=O)CC1c1cccc(F)c1 (centres undefined) | . | . | . | . | 60 | . | 59
O=C(NNC(=O)c1cncc(Br)c1)c1ccncc1 | / | . | / | . | . | . | /
CC(C)c1ccc(C(=O)NNC(=O)c2n[nH]c(=O)c3ccccc23)cc1 | / | . | / | . | . | . | /
O=C1c2cccc(O)c2C(=O)c2c(O)cc(CO)cc21 | / | . | / | . | 44.9 | . | 51.7
C#CCOCCOCCOCCNc1nc(N2CCN(C(=O)CCCCCCCCCCNC(=O)[C@H]([C@@H](C)CC)n3cc(CCCCCN)nn3)CC2)nc(N2CCN(C(=O)CCCCCCCCCCNC(=O)[C@H](CO)n3cc(CCCCCN)nn3)CC2)n1 | / | . | / | 2.1 | . | . | .
NNC(=O)c1cc(O)c(O)c(O)c1 | . | . | . | . | 63.4 | . | 71.1
O=C(CN1C(=O)/C(=C\c2ccco2)SC1=S)Nc1ccc(O)cc1C(=O)O | / | . | / | . | 70 | . | 81
O=C(N/N=C/c1ccco1)c1cccc(S(=O)(=O)Nc2ccccc2Cl)c1 | . | . | . | . | 54 | . | 61
CC(=O)NN1C(=O)/C(=C\c2ccccc2)SC1=S | . | . | . | . | . | . | /
Cc1cc(NC(=O)c2coc(=O)c(Br)c2)ccc1C(C)C | / | . | / | . | . | . | /
O=S(=O)(c1cc(O)ccc1O)c1cccc2c(S(=O)(=O)c3cc(O)ccc3O)cccc12 | / | . | / | . | 65 | . | 58
CCCCNc1ccc(C(=O)O)cc1 | / | . | / | . | . | . | /
Cc1cc(/C=C2\SC(=S)NC2=O)c(C)n1C | . | . | . | . | 59 | . | 62
CC(NC(=S)NCc1ccc(F)cc1)C12CC3CC(CC(C3)C1)C2 (centres undefined) | . | . | . | 4.1 | . | . | .
CN(C(=O)CSc1nc2ccccc2c(=O)n1C)C1CCS(=O)(=O)C1 (centres undefined) | / | . | / | . | . | . | /
FC(F)Oc1ccc(NC(=S)NCc2ccccc2)cc1 | . | . | . | . | . | . | /
Oc1ccc(-c2csc(Nc3ccccn3)n2)cc1O | / | . | / | . | 61.9 | . | 76.6
C[C@H](CO)N1C[C@H](C)[C@@H](CN(C)S(=O)(=O)c2cccs2)Oc2ccc(NC(=O)NC3CCCCC3)cc2C1=O | / | . | / | 3.6 | . | . | .
FC(F)(F)c1ccc(Cl)c(-n2c(-c3cc(C4CC4)[nH]n3)n[nH]c2=S)c1 | / | . | / | . | . | . | /
COc1ccc(CN2C3CCCC2CC(NC(=O)Nc2cccc(C)c2)C3)cc1 (centres undefined) | . | . | . | 12 | . | . | .
Cc1cc(F)ccc1S(=O)(=O)N1CCC2(CC1)OCCN2S(=O)(=O)c1cccs1 | / | . | / | . | . | . | /
O=C(Oc1ccccc1C(=O)N1CCOCC1)c1ccc(F)cc1 | / | . | / | . | . | . | /
SMILES | bIAP inh | hIAP activ | bIAP act | mIAP act | mIAP inh | hIAP block | mIAP inh confirm
O=C1CC(=O)N(Cc2ccco2)C(=S)N1 | . | . | . | . | 70.3 | . | 74.9
O=C(O)C1CCCN1C(=O)NC1CCCCC1 (centres undefined) | / | . | / | . | . | . | /
CCn1c(CSc2nc3ccccc3s2)nnc1SCC(=O)c1ccc(O)c(O)c1 | . | . | . | . | 44 | . | 47
c1ccc(Cn2nnnc2CN2CCN(Cc3ccc4c(c3)OCO4)CC2)cc1 | . | . | . | . | . | . | /
O=C1/C(=C/C=C/c2ccco2)SC(=S)N1NS(=O)(=O)c1ccccc1 | / | . | / | . | 83.7 | . | 91.2
CC1(C)Oc2ccc3ccc(=O)oc3c2/C(=C/N)C1=O | . | . | . | . | . | . | /
C=CCn1c(SCC(=O)c2ccc(O)c(O)c2)nnc1-c1ccccc1OC | . | . | . | . | . | . | /
CCOc1ccccc1NC(=O)NCCc1c[nH]c2ccccc12 | / | . | / | . | . | . | /
C[C@H](C(=O)CC(=O)OC(C)(C)C)[C@H](O)c1ccccc1 | / | . | / | . | . | . | /
C[C@H](CO)N1C[C@H](C)[C@@H](CN(C)S(=O)(=O)c2ccccc2)Oc2ccc(NC(=O)NC3CCCCC3)cc2C1=O | / | . | / | 4 | . | . | .
C=CCn1cc(CN2CCC(C(=O)Nc3ccc(Oc4cccnc4)cc3)CC2)c(C)n1 | / | . | / | . | . | . | /
COc1cc(NS(=O)(=O)c2ccc(NC(=S)NC(=O)/C=C/c3ccco3)cc2)ncn1 | . | . | . | . | 42.4 | . | 64.1
CCCn1c(N)c(C(c2ccc(C(=O)OC)cc2)N2CCN(c3ccccc3)CC2)c(=O)[nH]c1=O (centres undefined) | . | . | . | . | . | . | /
Cc1ccc(S(=O)(=O)/N=C2/NC(=O)/C(=C\c3cc(Br)cc(Br)c3O)S2)cc1 | / | . | / | . | 43 | . | 49
Oc1cc2c(cc1O)C1c3ccc(O)c(O)c3OCC1(O)C2 (centres undefined) | . | . | . | . | 73.8 | . | 63.9
CC(=O)Nc1ccc(NC(=O)Nc2ccc(C)c(C)c2)cc1 | . | . | . | . | . | . | /
COC(=O)C/C=N/N=C1/NC(=O)/C(=C/C(=O)O)S1 | / | . | / | . | 53.5 | . | 41.6
CCc1cc(Cn2nc(-c3ccccc3)cc2C(=O)NCc2cccc(C(F)(F)F)c2)on1 | / | . | / | 3.44 | . | . | .
C=CCn1c(SCC(=O)c2ccc(O)c(O)c2)nnc1-c1cccnc1 | / | . | / | . | 57 | . | 63
Cc1ccc(/C=c2\sc3nc(-c4ccco4)nn3c2=O)o1 | . | . | . | . | 60.1 | . | 81.4
S=C(NCc1ccccc1)NC1CCSc2ccccc21 (centres undefined) | / | . | / | 4.4 | . | . | .

Assay outcomes from PubChem.
